Measurements from different studies.
RIOK2: Serine/threonine-protein kinase RIO2 (RIOK2, Homo sapiens, UniProt Q9BVS4)
Fibroblast growth factor 14: Fibroblast growth factor 14 (Homo sapiens, UniProt Q92915)

N#Cc1ccc(NC(=O)Nc2ccccc2)cc1  remaining binding (RIOK2; cell-free assay; competition with immobilised ligand; 25 µM): 68%
Cc1cccc(NC(=O)Cn2cc(CO)c3ccccc32)c1  kon (Fibroblast growth factor 14; binding; SPR): 8900 M⁻¹ s⁻¹
Cc1cc(F)cc2c(CCC(=O)N[C@@H]3C(=O)NC[C@H]3O)c(-c3ccc(F)cc3)[nH]c12  inhibition (5-hydroxytryptamine receptor 1A (HTR1A, Homo sapiens, UniProt P08908); cell-free assay; 10 µM): -8%
CC(=O)Nc1ccc(S(=O)(=O)N2CCN(CC(O)COc3ccc4ccccc4c3)CC2)cc1 (stereo not shown)  kon (Fibroblast growth factor 14; binding; SPR): 4290 M⁻¹ s⁻¹
NC/C(=C\F)COc1cccc(Cn2c(=S)[nH]c(=O)c3[nH]cnc32)c1  inhibition (Glucocorticoid receptor (NR3C1, Homo sapiens, UniProt P04150); ligand displacement; radioligand; 10 µM): < 50%
CCN1/C(=C/C(C)=O)Sc2ccc(F)cc21  inhibition (Nociceptin receptor (OPRL1, Homo sapiens, UniProt P41146); ligand displacement; radioligand; 10 µM): 0.04%
C#Cc1cnc(Nc2ccnc(CO)c2)nc1Nc1ccccc1S(C)(=O)=NC#N (stereo not shown)  remaining signal (RIOK2; cell-free assay; 1 µM): 100%
O=C(CN(Cc1ccccc1)S(=O)(=O)c1ccc(F)cc1)Nc1cccc(Cl)c1Cl  ΔTm (Fibroblast growth factor 14; thermal stability; 25 µM): 1 °C
CCCCC(=O)Nc1ccc(-c2ccc3ncn(CCC)c(=O)c3c2)cn1  remaining binding (Mitogen-activated protein kinase kinase kinase 13 (MAP3K13, Homo sapiens, UniProt O43283); binding; competition with immobilised ligand; 0.5 µM): 94%
C#Cc1cc(-c2cc(Nc3nc(N[C@@H](C)c4ccc(F)cn4)ncc3Cl)n[nH]2)ccc1C=O  inhibition (Serine/threonine-protein kinase TAO2 (TAOK2, Homo sapiens, UniProt Q9UL54); enzyme activity; inhibitor; 0.2 µM): 3.89%
CC(=O)ON=C1C=CC(=C(C#N)c2ccccc2)C=C1  activity vs control (Casein kinase I isoform epsilon (CSNK1E, Homo sapiens, UniProt P49674); enzyme activity; inhibitor; ADP detection; 2 µM): 77%
COc1ccc2oc(-c3ccc4nc(N)oc4c3)c/c(=N\c3ccccc3NC(=O)CCN)c2c1  remaining binding (Serine/threonine-protein kinase BRSK2 (BRSK2, Homo sapiens, UniProt Q8IWQ3); binding; 1 µM): 85%
C1=C/COCc2cc(ccc2OCCN2CCCC2)Nc2nccc(n2)-c2cccc(c2)COC/1  remaining binding (Death-associated protein kinase 3 (DAPK3, Homo sapiens, UniProt O43293); binding; 0.1 µM): 53%
